≈ marks a conversion by molar mass, not a printed value.
Test system: Mycobacterium tuberculosis
Assay: Anti-mycobacterial activity against Mycobacterium tuberculosis H37Rv incubated for 5 days by alamar blue assay
Assay type: functional
Conditions: 120 h, time 5 day
Procedure, shortened: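 Inoculum from Löwenstein-Jensen culture suspended in Middlebrook 7H9 broth with 0.2% glycerol and 10% OADC, diluted 1:20. Compounds serially diluted in 7H9, final 100 to 0.4 µg/ml. Sealed plates incubated 37°C for 5 days, then Alamar Blue/10% Tween 80 (1:1) added for 24 h. Blue = no growth, pink = growth; MIC is lowest concentration preventing blue-to-pink change.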

Structure (SMILES)	MIC
COc1ccc(-c2cn3cc(C4=CCN(S(=O)(=O)C5CCCC5)CC4)ccc3n2)cc1OC	25 µg/mL (≈ 53.5 µM)
COc1ccc(-c2cn3cc(C4=CCN(C(=O)C5CCCCC5)CC4)ccc3n2)cc1OC	50 µg/mL (≈ 112 µM)
COc1ccc(-c2cn3cc(C4=CCN(C(=O)c5cccc(F)c5)CC4)ccc3n2)cc1OC	50 µg/mL (≈ 109 µM)
COc1ccc(-c2cn3cc(C4=CCN(C(=O)C5CC5)CC4)ccc3n2)cc1OC	50 µg/mL (≈ 124 µM)
COc1ccc(-c2cn3cc(C4=CCN(S(=O)(=O)c5ccc(C(F)(F)F)cc5)CC4)ccc3n2)cc1OC	6.25 µg/mL (≈ 11.5 µM)
COc1ccc(-c2cn3cc(C4=CCN(S(=O)(=O)c5ccc(C)cc5)CC4)ccc3n2)cc1OC	25 µg/mL (≈ 51.1 µM)
COc1ccc(-c2cn3cc(C4=CCN(C(=O)c5ccc(F)cc5)CC4)ccc3n2)cc1OC	25 µg/mL (≈ 54.6 µM)
COc1ccc(-c2cn3cc(C4=CCN(S(=O)(=O)c5ccccc5)CC4)ccc3n2)cc1OC	25 µg/mL (≈ 52.6 µM)
COc1ccc(-c2cn3cc(C4=CCN(C(=O)c5cocn5)CC4)ccc3n2)cc1OC	50 µg/mL (≈ 116 µM)
COc1ccc(-c2cn3cc(C4=CCN(C(=O)c5cccc(C(F)(F)F)c5)CC4)ccc3n2)cc1OC	12.5 µg/mL (≈ 24.6 µM)
COc1ccc(-c2cn3cc(C4=CCN(C(=O)c5ccco5)CC4)ccc3n2)cc1OC	50 µg/mL (≈ 116 µM)
COc1ccc(-c2cn3cc(C4=CCN(S(=O)(=O)C5CC5)CC4)ccc3n2)cc1OC	12.5 µg/mL (≈ 28.4 µM)
COc1ccc(-c2cn3cc(C4=CCN(S(=O)(=O)c5ccc(C(C)=O)cc5)CC4)ccc3n2)cc1OC	6.25 µg/mL (≈ 12.1 µM)
COc1ccc(-c2cn3cc(C4=CCN(C(=O)c5ccccn5)CC4)ccc3n2)cc1OC	100 µg/mL (≈ 227 µM)
COc1ccc(-c2cn3cc(C4=CCN(S(=O)(=O)c5ccc(Cl)s5)CC4)ccc3n2)cc1OC	6.25 µg/mL (≈ 12.1 µM)
COc1ccc(-c2cn3cc(C4=CCN(C(=O)c5cccs5)CC4)ccc3n2)cc1OC	25 µg/mL (≈ 56.1 µM)

Structure (SMILES)	MIC
COc1ccc(-c2cn3cc(C4=CCN(C(C)=O)CC4)ccc3n2)cc1OC	> 100 µg/mL
COc1ccc(-c2cn3cc(C4=CCN(S(=O)(=O)c5ccc(Cl)cc5)CC4)ccc3n2)cc1OC	6.25 µg/mL (≈ 12.3 µM)
COc1ccc(-c2cn3cc(C4=CCN(C(=O)COCc5ccccc5)CC4)ccc3n2)cc1OC	50 µg/mL (≈ 103 µM)
COc1ccc(-c2cn3cc(C4=CCN(S(=O)(=O)c5ccc(Br)cc5)CC4)ccc3n2)cc1OC	6.25 µg/mL (≈ 11.3 µM)
COc1ccc(-c2cn3cc(C4=CCN(S(=O)(=O)c5ccc(C(C)(C)C)cc5)CC4)ccc3n2)cc1OC	6.25 µg/mL (≈ 11.8 µM)
COc1ccc(-c2cn3cc(C4=CCN(S(=O)(=O)c5ccc(Br)s5)CC4)ccc3n2)cc1OC	3.12 µg/mL (≈ 5.58 µM)
COc1ccc(-c2cn3cc(C4=CCN(S(=O)(=O)c5ccc(F)cc5)CC4)ccc3n2)cc1OC	6.25 µg/mL (≈ 12.7 µM)
CCS(=O)(=O)N1CC=C(c2ccc3nc(-c4ccc(OC)c(OC)c4)cn3c2)CC1	12.5 µg/mL (≈ 29.2 µM)
CCCS(=O)(=O)N1CC=C(c2ccc3nc(-c4ccc(OC)c(OC)c4)cn3c2)CC1	12.5 µg/mL (≈ 28.3 µM)
COc1ccc(-c2cn3cc(C4=CCN(S(=O)(=O)C5CCCCC5)CC4)ccc3n2)cc1OC	25 µg/mL (≈ 51.9 µM)
COc1ccc(-c2cn3cc(C4=CCN(S(=O)(=O)c5ccc([N+](=O)[O-])cc5)CC4)ccc3n2)cc1OC	6.25 µg/mL (≈ 12 µM)
COc1ccc(-c2cn3cc(C4=CCN(C(=O)c5ccccc5F)CC4)ccc3n2)cc1OC	6.25 µg/mL (≈ 13.7 µM)
COc1ccc(-c2cn3cc(C4=CCN(C(=O)C(C)(C)C)CC4)ccc3n2)cc1OC	100 µg/mL (≈ 238 µM)
Nc1ccc(C(=O)O)c(O)c1 [AMINOSALICYLIC ACID]	12.5 µg/mL (≈ 81.6 µM)
CC[C@@H](CO)NCCN[C@@H](CC)CO [ETHAMBUTOL]	6.25 µg/mL (≈ 30.6 µM)

Source: ChEMBL document CHEMBL5107963, “Design, synthesis and anti-mycobacterial evaluation of imidazo[1,2-a]pyridine analogues” (RSC Med Chem, 2022)
